The source of these data is PubChem BioAssay.

The term viability denotes a read-out of living cells in per cent, often relative to untreated cells. As usually defined, the inhibition is the drop in the measured response relative to a control, in per cent.

Each structure is given as a SMILES string. Values without a mark were called inactive. Records with an inconclusive call do not appear. Calls of active or inactive are those of the source.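 The calls were made as follows, unless noted: active = inhibition over a set limit, the all-compound mean plus 3 SD, in both replicate runs; inconclusive = over that limit in just one replicate run; inactive = at or under that limit in both runs.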

Assay [1] in a line: OD615 S. cerevisiae growth inhibition, permissive medium, pilot counter-assay, permissive growth control for S. cerevisiae lifespan shortening project (AID 705;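 active = growth inhibition above 25% in both replicates, a cutoff set 3 SD above the mean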). Conditions: OD615, 24 h, at 10 µM, active compounds read high. In outline:
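Material: engineered DeaD yeast; compound dosing: one dose 10 µM, DMSO 0.25% final; measure: yeast growth inhibition indicated by reduced 24 h OD615; detection: OD615 turbidity read; incubation: cells pre-grown 4 h, then 24 h compound exposure, 30 °C humidified; medium: permissive synthetic complete medium with raffinose and galactose carbon sources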

Assay [2] in a line: Restrictive medium S. cerevisiae growth inhibition, OD615, pilot screen of yeast lifespan reduction project, restrictive growth control (AID 706;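 active = growth inhibition above a set limit, 3 SD over mean compound inhibition, in both replicates, cut at about 43% in these data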;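 also: modified DeaD lifespan yeast strain shifted to restrictive glucose medium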). The settings on record: OD615, 48 h, at 10 µM, active compounds read high. In outline:
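material = engineered S. cerevisiae DeaD strain | medium = glucose-based CSMM-D restrictive medium | times = 4 h pre-incubation, 48 h exposure at 30 °C | technique = OD615 absorbance reading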

A short description of assay [3]: viability gain of MRP-1-high H69AR cells under doxorubicin, pilot screen, MRP-1 activator project, CellTiter-Glo, duplicate (AID 807;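 active = viability increase at or above a cutoff of the median across tested compounds plus 3 SD, cut at about 8.5% in these data, passing the limit was not always enough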;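 also: compound pretreatment 18-22 h then 72 h combined with doxorubicin; 0% = doxorubicin alone and 100% = vehicle without doxorubicin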). Conditions: H69AR viability with doxorubicin, CellTiter-Glo luminescence; at 10 µM; active compounds read high. (Cellular ATP, detected with luciferase, serves as a proxy for viable cell number.)
A short description of assay [4]: growth suppression of PTEN-deleted HCT116, pilot screen, cell-based, HCT116 clonal line, CellTiter-Glo (AID 824;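 active = viability at or below 27.92% in each of two runs, the all-compound median minus 4 SD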;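 also: 0% = 20 µM Hyamine control and 100% = vehicle cell control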). The settings on record: 60 h, at 10 µM, active compounds read low.
The nature of assay [5]: inhibitors of the yeast RAM network, pilot screen, dse1pr::URA3 reporter, 5-FOA selection (AID 869).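 Also: 0% = DMSO wells with no growth and 100% = 10 µM 1-NA-PP1 with full growth; RAM network block rescues cells from 5-FOA so hits raise OD615 growth.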 Conditions: S. cerevisiae dse1pr::URA3 5-FOA growth, OD615, 2 d; at 10 µM; active compounds read high; strain carries analog-sensitive mutant Cbk1 kinase.
A short description of assay [6]: RAM signaling pathway blockade in yeast – S. cerevisiae, Pdr1DBD-CYC8 efflux-inhibited sensitized strain, primary screen (AID 1298;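 active = RAM network inhibition above 8.4% in each of two replicates, 3 SD over the compound average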;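 also: 0% = DMSO untreated cells without growth and 100% = 10 µM 1-NA-PP1 full growth; higher means more yeast growth rescued from 5-FOA killing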). The settings on record: S. cerevisiae cbk1-as DSE1-URA3 strain, 5-FOA growth OD615, 2 d; at 50 µM; active compounds read high.

In the case of `CCC(=O)Nc1sc2c(c1C#N)CC(C)(C)NC2(C)C`, the growth inhibition in assay [1] is -7.39%; in assay [2] it was -4.29%. In addition, the viability increase in assay [3] is 0.09%. The viability in assay [4] is 100%. The inhibition in assay [5] is 1.89%. In addition, the RAM network inhibition in assay [6] is 0.46%.

As for `CCOc1ccc(-n2c(SCC(=O)Nc3cc(C)on3)nc3c([nH]c4ccccc43)c2=O)cc1`, the growth inhibition in assay [1] was -16.7%; in assay [2], -15.4%. Moreover, the viability increase in assay [3] is -6.08%. Moreover, in assay [4], the viability is 55.3%. In assay [5], the inhibition is 0.94%. Also, in assay [6], the RAM network inhibition was 5.59%.

Consider `Cc1ccsc1C(=O)OCC(=O)c1cc2ccccc2o1`, for which the growth inhibition was -18.1% in assay [1] and -10.8% in assay [2]. The viability increase in assay [3] is -2.86%. In assay [4], the viability was 97.3%. For the same compound, the inhibition in assay [5] is 1.28%. Further, in assay [6], the RAM network inhibition was 1.03%.

On to `CCN(Cc1ccccc1)S(=O)(=O)c1ccc(C(=O)Nc2nnc(C3CC3)o2)cc1`, for which the growth inhibition in assay [1] was -5.06%; in assay [2] it was -18.6%. The viability increase in assay [3] was -4.27%. The viability in assay [4] is 22.8% (active). In addition, the inhibition in assay [5] is 2.35%. Besides, the RAM network inhibition in assay [6] was 5.05%.

Turning to `O=C(NCc1cccnc1)NC1(C(F)(F)F)Oc2ccccc2O1`, the values for the growth inhibition in assay [1] and in assay [2] were 4.4% and 5.9%, respectively. Further, the viability increase in assay [3] was -5.46%. Also, the viability in assay [4] is 67.2%. In assay [5], the inhibition was 0.81%. The RAM network inhibition in assay [6] was 3.16%.

As to `CC(C)Cn1c(SCC#N)nc2ccccc2c1=O`, the results for the growth inhibition in assay [1] and in assay [2] were -0.35% and -14.3%, respectively. For the same compound, the viability increase in assay [3] is -1.74%. Moreover, the viability in assay [4] is 88%. Besides, the inhibition in assay [5] is 1.18%. In addition, in assay [6], the RAM network inhibition is 5.88%.

Take `CCOC(=O)N1CCN(C(=O)C(CC(C)C)NC(=O)C2CCCCC2)CC1` (centres undefined): the values for the growth inhibition in assay [1] and in assay [2] were -11.7% and -4.5%, respectively. Besides, in assay [3], the viability increase was -2.13%. For the same compound, the viability in assay [4] was 101%. For the same compound, the inhibition in assay [5] is 0.455%. Further, in assay [6], the RAM network inhibition is 1.59%.

As to `Cc1c(C(=O)NCc2ccccc2)oc2ccc(S(=O)(=O)N3CCC4(CC3)OCCO4)cc12`, the growth inhibition in assay [1] was 5.31%; in assay [2], 2.71%. The viability increase in assay [3] was -4.5%. In assay [4], the viability is 66.5%. The inhibition in assay [5] is 3.6%. Also, the RAM network inhibition in assay [6] is 2.96%.

`COCCOC(=O)c1c(C)oc2ccc(OC(=O)c3cccs3)cc12`: the growth inhibition is -11.1% in assay [1] and -17% in assay [2]. Also, the viability increase in assay [3] is 1.16%. The viability in assay [4] was 104%. Moreover, the inhibition in assay [5] is 2.33%. Moreover, the RAM network inhibition in assay [6] is 6.79%.

For the compound `O=C(NCc1ccco1)c1ccc(CN2CCOCC2)cc1`, the growth inhibition is -5.32% in assay [1] and 1.69% in assay [2]. Besides, in assay [3], the viability increase was -3.13%. The viability in assay [4] is 105%. For the same compound, the inhibition in assay [5] was 2.41%. For the same compound, the RAM network inhibition in assay [6] is 2.2%.

Take `CCCCC1CC(CSc2ncn[nH]2)OC1=O` (centres undefined): the growth inhibition was -11.3% in assay [1] and -7.68% in assay [2]. In addition, in assay [3], the viability increase was 1.38%. In assay [4], the viability was 98%. Further, in assay [5], the inhibition was 1.21%. Moreover, the RAM network inhibition in assay [6] was 0.01%.

As to `Cc1ccc(N(CC(=O)Nc2ccc(S(=O)(=O)N3CCOCC3)cc2)S(C)(=O)=O)cc1C`, the growth inhibition is -6.29% in assay [1] and -5.42% in assay [2]. The viability increase in assay [3] was -4.96%. Moreover, in assay [4], the viability is 84.2%. Moreover, the inhibition in assay [5] was 0.84%. Besides, the RAM network inhibition in assay [6] was 2.67%.

`COc1ccccc1C(=O)C(O)c1ccccc1OC` (centres undefined): the results for the growth inhibition in assay [1] and in assay [2] were -8.34% and 0.335%, respectively. Further, the viability increase in assay [3] was 0.03%. Further, the viability in assay [4] is 94.4%. Moreover, the inhibition in assay [5] was 0.755%. In addition, the RAM network inhibition in assay [6] is 5.17%.

Turning to `CC(NC(=O)c1ccccc1O)c1ccccc1` (centres undefined), the growth inhibition in assay [1] is 0.015%; in assay [2], -2.42%. Also, the viability increase in assay [3] is 0.41%. Also, in assay [4], the viability is 94.1%. Moreover, the inhibition in assay [5] was 0.1%. In addition, the RAM network inhibition in assay [6] is 0%.

With `C=CCC1(O)C(=O)N2C(=C1C(=O)N1CCOCC1)c1ccccc1CC2(C)C` (centres undefined), the values for the growth inhibition in assay [1] and in assay [2] were 5.07% and -8.41%, respectively. For the same compound, in assay [3], the viability increase is -2.47%. Moreover, the viability in assay [4] was 99.4%. Besides, in assay [5], the inhibition was 0.41%. The RAM network inhibition in assay [6] was 2.11%.

For the compound `O=C(NCc1ccco1)C1CCN(C(=O)Cc2ccccc2)CC1`, the growth inhibition in assay [1] was -8.46%; in assay [2] it was 4.75%. Further, in assay [3], the viability increase is -3.71%. The viability in assay [4] is 102%. In assay [5], the inhibition was 1.32%. In assay [6], the RAM network inhibition is 3.59%.

`CCCOC(=O)c1ccc(OCC(O)Cn2c(C)nc3ccccc32)cc1` (centres undefined): the growth inhibition in assay [1] is -11.1%; in assay [2], -3.87%. Also, the viability increase in assay [3] was -1.73%. The viability in assay [4] was 57.2%. Moreover, the inhibition in assay [5] was 0.99%. The RAM network inhibition in assay [6] is 6.95%.

Regarding `CC(=O)N1CCN(S(=O)(=O)c2ccc(C)cc2)C1c1ccc(N(C)C)cc1` (centres undefined), the growth inhibition in assay [1] is 4.58%; in assay [2], 1.53%. Further, the viability increase in assay [3] was -2.16%. For the same compound, in assay [4], the viability was 97.1%. In addition, the inhibition in assay [5] is 1.61%. In addition, the RAM network inhibition in assay [6] was 4.14%.

For the compound `COC(=O)CNC(=O)Cn1cnc2sc(C)c(S(=O)(=O)N3CCC(C)CC3)c2c1=O`, the values for the growth inhibition in assay [1] and in assay [2] were -2.79% and 12.7%, respectively. For the same compound, the viability increase in assay [3] is -3.93%. Besides, in assay [4], the viability is 99.2%. For the same compound, in assay [5], the inhibition was 1.11%. Besides, the RAM network inhibition in assay [6] was 0.37%.
